Results published in ChEMBL document CHEMBL1134543, “A rational approach to the design of selective substrates and potent nontransportable inhibitors of the excitatory amino acid transporter EAAC1 (EAAT3). new glutamate and aspartate analogues as potential neuroprotective agents” (J Med Chem, 2001).
Active and inactive are the calls of the source. No cut-off for these calls is given here.

Key:
[1] = biological target: T1, Excitatory amino acid transporter 3 (Rattus norvegicus) (UniProt P51907); assay: Steady state transport rate by EAAC1 (EAAT3) in mammalian cells; format: cell-based
T1 sequence (whole entry): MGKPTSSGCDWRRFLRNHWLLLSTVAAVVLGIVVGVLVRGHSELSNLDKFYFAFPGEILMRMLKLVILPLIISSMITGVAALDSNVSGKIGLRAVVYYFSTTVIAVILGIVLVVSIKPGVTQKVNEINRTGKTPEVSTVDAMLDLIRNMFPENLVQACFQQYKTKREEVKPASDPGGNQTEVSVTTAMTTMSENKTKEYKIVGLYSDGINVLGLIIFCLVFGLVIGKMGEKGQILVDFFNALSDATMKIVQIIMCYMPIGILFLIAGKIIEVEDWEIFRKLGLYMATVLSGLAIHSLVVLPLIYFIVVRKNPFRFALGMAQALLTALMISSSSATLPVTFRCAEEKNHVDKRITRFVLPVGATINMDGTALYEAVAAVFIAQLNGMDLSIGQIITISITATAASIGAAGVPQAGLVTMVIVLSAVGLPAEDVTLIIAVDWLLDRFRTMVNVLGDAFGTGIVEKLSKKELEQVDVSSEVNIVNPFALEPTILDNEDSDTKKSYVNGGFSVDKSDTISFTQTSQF
How it was run: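 Whole-cell currents from EAAC1-expressing mammalian cells (intracellular SCN-, Vm 0 mV, pH 7.4, 22 °C). Steady-state KS is taken from concentration dependence. Imax ratio is the current at saturating test compound relative to the current at saturating (1 mM) L-glutamate.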

[2] = biological target: Glutamate receptor ionotropic, kainate (Rattus norvegicus) (UniProt P22756+Q01812+P42260+P42264+Q63273); assay: Binding affinity towards Ionotropic glutamate receptor kainate by displacement of [3H]-kainic acid radioligand; Not active; format: protein-complex assay
[3] = biological target: Glutamate receptor ionotropic, AMPA (Rattus norvegicus) (UniProt P19491+P19492+P19493+P19490); assay: Binding affinity towards AMPA receptor by displacement of [3H]-AMPA radioligand; Not active; format: protein-complex assay
[4] = biological target: Glutamate NMDA receptor (Rattus norvegicus) (UniProt P35439+Q00959+Q00960+Q00961+Q62645+Q8VHN2+Q9R1M7); assay: Binding affinity towards NMDA receptor by displacement of [3H]CGP-39653 radioligand; Not active; format: protein-complex assay
[5] = biological target: Glutamate receptor ionotropic, kainate; assay: Binding affinity towards Ionotropic glutamate receptor kainate by displacement of [3H]-kainic acid radioligand; format: protein-complex assay
[6] = biological target: T2, Glutamate receptor ionotropic, AMPA (Rattus norvegicus, UniProt P19490+P19491+P19492+P19493); assay: Binding affinity towards AMPA receptor by displacement of [3H]AMPA radioligand.; format: protein-complex assay
Glutamate NMDA receptor = assay: Binding affinity towards NMDA receptor by displacement of [3H]CGP-39653 radioligand.; format: protein-complex assay
[7] = biological target: T2, Glutamate receptor ionotropic, AMPA; assay: Binding affinity towards AMPA receptor by displacement of [3H]AMPA radioligand; format: protein-complex assay
[8] = biological target: T3, Excitatory amino acid transporter 3 (Rattus norvegicus, UniProt P51907); assay: Inhibitory activity against EAAC1 (EAAT3) in presence of 20 uM L-glutamic acid.
T3 sequence (P51907 whole entry): T1 sequence (whole entry)

[9] = biological target: T3, Excitatory amino acid transporter 3; assay: Inhibitory activity against EAAC1 (EAAT3) in absence of L-glutamic acid.
[10] = biological target: T3, Excitatory amino acid transporter 3; assay: Inhibitory activity against EAAC1 (EAAT3) in presence of 20 uM L-glutamic acid in mammalian cells; format: cell-based
[11] = biological target: T3, Excitatory amino acid transporter 3; assay: Inhibitory activity against EAAC1 (EAAT3) in absence of L-glutamic acid in mammalian cells; format: cell-based

SMILES	Ks [1]	NA [2]	NA [3]	NA [4]	Ki [5]	Ki (Glutamate NMDA receptor)	also measured
N[C@@H](CCC(=O)O)C(=O)O	5.1 µM	–	–	–	–	–	–
N[C@@H](CC1=N[C@H](C(=O)O)CO1)C(=O)O	31 µM	inactive	inactive	inactive	–	–	–
N[C@@H](CCc1nc(C(=O)O)co1)C(=O)O	100 µM	–	–	–	8 µM	3 µM	Ki [6]: 41 µM
N[C@@H](CCC1=N[C@H](C(=O)O)CO1)C(=O)O	730 µM	–	–	–	14 µM	9 µM	Ki [7]: 103 µM
O=C(O)c1nc(-c2ccccc2)oc1C(=O)O	–	inactive	inactive	inactive	–	–	Ki [8]: 530 µM; Ki [9]: 75 µM
O=C(O)[C@H]1N=C(c2ccccc2)O[C@@H]1C(=O)O	–	inactive	inactive	inactive	–	–	Ki [10]: 42 µM; Ki [11]: 14 µM
